Experimental data from ChEMBL document CHEMBL1124684, “Studies on prodrugs. 10. Possible mechanism of N-dealkylation of N-masked norfloxacins having several active methylene groups” (J Med Chem, 1989).

Experiments:
Mus musculus [1] = assay: Serum concentration of the liberated Norfloxacin after oral administration (100 mg/kg) in mice after 1.0 hr; assay type: functional, organism-based
In short: (§1)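 Mice dosed orally at 100 mg/kg, suspended in 0.5% sodium carboxymethylcellulose. Animals killed by bleeding at 0.5, 1.0, 2.0 and 4.0 h; blood centrifuged, serum adjusted. NFLX in serum quantified by HPLC with UV detection at 280 nm. Stability of the masked compounds at pH 7.4 and 37 °C was checked beforehand by HPLC.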

Mus musculus [2] = assay: Serum concentration of the liberated Norfloxacin after oral administration (100 mg/kg) in mice after 4.0h; assay type: functional, organism-based; in short: as §1
[3] = (§2) Compound was evaluated for Area under curve in mice; assay type: ADME, organism-based; design: concentration or dose not given beside the values; conditions: mouse, in vivo
Mus musculus [4] = species: Mus musculus; assay: as §2; assay type: ADME, organism-based; design: concentration or dose not given beside the values; conditions: in vivo
Mus musculus [5] = assay: Serum concentration of the liberated Norfloxacin after oral administration 100 mg/kg in mice after the 0.5 h; assay type: functional, organism-based; design: dose 100 mg/kg; in short: as §1
Mus musculus [6] = assay: Serum concentration of the liberated Norfloxacin after oral administration 100 mg/kg in mice after the 4.0 h; assay type: functional, organism-based; design: dose 100 mg/kg; in short: as §1
Mus musculus [7] = assay: (§3) Serum concentration of the liberated Norfloxacin after oral administration (100 mg/kg) in mice after 0.5 hr; assay type: functional, organism-based; in short: as §1
Mus musculus [8] = assay: Serum concentration of the liberated Norfloxacin after oral administration 100 mg/kg in mice after the 1.0 h; assay type: functional, organism-based; design: dose 100 mg/kg; in short: as §1
Mus musculus [9] = assay: Serum concentration of the liberated Norfloxacin after oral administration 100 mg/kg in mice after the 2.0 h; assay type: functional, organism-based; design: dose 100 mg/kg; in short: as §1
Mus musculus [10] = assay: Serum concentration of the liberated Norfloxacin after oral administration (100 mg/kg) in mice after 2.0 hr; assay type: functional, organism-based; in short: as §1
Mus musculus [11] = assay: as §3; assay type: functional, organism-based; in short: as §1; remark: listed apart in the source
Mus musculus [12] = assay: Serum concentration of the liberated Norfloxacin after oral administration (100 mg/kg) in mice after 2.0h; ND is not detected; assay type: functional, organism-based; in short: as §1
Mus musculus [13] = assay: Serum concentration of the liberated Norfloxacin after oral administration (100 mg/kg) in mice after 4.0h; ND is not detected; assay type: functional, organism-based; in short: as §1
Mus musculus [14] = assay: Serum concentration of the liberated Norfloxacin after oral administration (100 mg/kg) in mice after 0.5 hr; ND is not detected; assay type: functional, organism-based; in short: as §1
Mus musculus [15] = assay: Serum concentration of the liberated Norfloxacin after oral administration (100 mg/kg) in mice after 1.0h; ND is not detected; assay type: functional, organism-based; in short: as §1

| SMILES | Serum concentration (Mus musculus [1]) [µg/mL] | Serum concentration (Mus musculus [2]) [µg/mL] | AUC [3] [µg·h/mL] | AUC (Mus musculus [4]) [µg·h/mL] | Serum concentration (Mus musculus [5]) [µg/mL] | Serum concentration (Mus musculus [6]) [µg/mL] | Serum concentration (Mus musculus [7]) [µg/mL] | Serum concentration (Mus musculus [8]) [µg/mL] | Serum concentration (Mus musculus [9]) [µg/mL] | Serum concentration (Mus musculus [10]) [µg/mL] | Serum concentration (Mus musculus [11]) [µg/mL] | Serum concentration (Mus musculus [12]) | Serum concentration (Mus musculus [13]) | Serum concentration (Mus musculus [14]) | Serum concentration (Mus musculus [15]) |
| --- | --- | --- | --- | --- | --- | --- | --- | --- | --- | --- | --- | --- | --- | --- | --- |
| CCn1cc(C(=O)O)c(=O)c2cc(F)c(N3CCN(C(C)C(C)=O)CC3)cc21 (stereo not drawn) | 1.68 | 0.63 | 5.71 | 5.71 | 2.63 | 0.63 | 2.63 | 1.68 | 1.67 | 1.67 |  |  |  |  |  |
| CCn1cc(C(=O)O)c(=O)c2cc(F)c(N3CCN(CC(C)=O)CC3)cc21 | 5.74 | 2.62 | 22 | 22.01 |  | 2.62 | 6.33 | 5.74 | 3.96 | 3.96 | 6.33 |  |  |  |  |
| CCOC(=O)CN1CCN(c2cc3c(cc2F)c(=O)c(C(=O)O)cn3CC)CC1 | 1.37 | 0.42 | 3.9 | 3.9 | 3.77 | 0.42 | 3.77 | 1.37 | 0.38 | 0.38 |  |  |  |  |  |
| CCn1cc(C(=O)O)c(=O)c2cc(F)c(N3CCN(CC(C)O)CC3)cc21 (stereo not drawn) |  |  |  |  |  |  |  |  |  |  |  | Not detected | Not detected | Not detected | Not detected |
| CCn1cc(C(=O)O)c(=O)c2cc(F)c(N3CCN(C(C)(C)C(C)=O)CC3)cc21 |  |  |  |  |  |  |  |  |  |  |  | Not detected | Not detected | Not detected | Not detected |
| CCn1cc(C(=O)O)c(=O)c2cc(F)c(N3CCN(CC#N)CC3)cc21 | 0.75 | 0.63 | 3.06 | 3.06 | 0.29 | 0.63 | 0.29 | 0.75 | 1.15 | 1.15 |  |  |  |  |  |
| CCn1cc(C(=O)O)c(=O)c2cc(F)c(N3CCNCC3)cc21 [NORFLOXACIN] | 2.02 | 0.56 | 6.49 | 6.49 | 3.47 | 0.56 | 3.47 | 2.02 | 1.12 | 1.12 |  |  |  |  |  |
